Drawing on ChEMBL document CHEMBL3244365, “Synthesis of potential hypolipidemic agents. Reaction of substituted phenyl 2,3-epoxypropyl ethers with adenine, uracil, and thymine” (J Med Chem, 1978), this text covers level, % of control, inhibition and Activity for 15 compounds.

Structures are written as SMILES. Activity calls are given as the source filed them. The calls are words filed in the database; no cut-off is given here.

The test system of series [1] is Rattus norvegicus. The series is described as follows: Hypolipidemic activity in Sprague-Dawley rat assessed as incorporation of [1,3-14C]glycerol in liver phospholipid at 100 mg/kg, po qd for 1 week (reference value: 100 +/- 8.3%). Conditions: 168 h.
The test system of another series is Liver microsome. Description: Hypolipidemic activity in rat liver microsomes assessed as inhibition of incorporation of [1,3-14C]glycerol 3-phosphate ino neutral lipid at 0.5 to 5 mM. The class given is functional. The gist of the method:
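Rat liver microsomes were incubated with sn-[1,3-14C]glycerol 3-phosphate in the presence of ATP, palmitate, CoA and Mg2+. Label incorporated into neutral lipid (diglyceride + triglyceride) was measured, and phosphatidic acid accumulation was also followed.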
In general terms: Microsomes from liver hold many membrane-bound enzymes, among them those of drug oxidation.

Series [2] deals with Rattus norvegicus. Description: Hypolipidemic activity in Sprague-Dawley rat assessed as change in liver triglyceride at 50 mg/kg, po qd for 1 week (reference value: 100 +/- 8.4%). Conditions: 168 h.
Series [3] deals with Rattus norvegicus. Description: Hypolipidemic activity in Sprague-Dawley rat assessed as decrease in serum cholesterol at 10 mg/kg/day, po after 22 to 24 hrs by Liebermann-Burchard reaction (reference value: 100 +/- 8%). The class given is functional. In a few lines: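 Male Sprague-Dawley rats were kept on rodent chow with water ad libitum. Compounds were suspended and homogenized in 1% CMC-water and given by oral intubation once daily at 11:00 a.m., with doses based on weekly body weights. Tail-vein blood was taken 22-24 h after dosing into nonheparinized microcapillary tubes and centrifuged 3 min. Serum cholesterol (mg %) was measured on duplicate 30-μl non-hemolyzed samples by a modified Liebermann-Burchard reaction.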

In series [4] the test system is Rattus norvegicus. Description: Hypolipidemic activity in Sprague-Dawley rat assessed as inhibition of incorporation of [1,3-14C]glycerol in liver triglyceride at 10 mg/kg, po qd for 1 week (reference value: 100 +/- 8.4%); values are per cent of control. Conditions: 168 h.
In series [5] the test system is Rattus norvegicus. Description: Hypolipidemic activity in Sprague-Dawley rat assessed as inhibition of incorporation of [1,3-14C]glycerol in liver triglyceride at 50 mg/kg, po qd for 1 week (reference value: 100 +/- 8.4%); values are per cent of control. Conditions: 168 h.
Series [6] relates to Rattus norvegicus. The series is described as follows: Hypolipidemic activity in Sprague-Dawley rat assessed as decrease in serum triglyceride at 50 mg/kg, po qd for 1 week (reference value: 100 +/- 5.3%). Type of series: functional. Conditions: 168 h.
Series [7] has as its system Rattus norvegicus. Description: Hypolipidemic activity in Sprague-Dawley rat assessed as incorporation of [1,3-14C]glycerol in liver phospholipid at 10 mg/kg, po qd for 1 week (reference value: 100 +/- 8.3%). Conditions: 168 h.
The subject of series [8] is Rattus norvegicus. The series is described as follows: Hypolipidemic activity in Sprague-Dawley rat assessed as decrease in liver triglyceride at 10 mg/kg, po qd for 1 week (reference value: 100 +/- 8.4%). Type of series: functional. Conditions: 168 h.
The species named for series [9] is Rattus norvegicus. The series is described as follows: Inhibition of rat phosphatidate phosphohydrolase in liver microsomes assessed as reduction in enzyme activity at 2 mmol.
Series [10] concerns Rattus norvegicus. Description: Hypolipidemic activity in Sprague-Dawley rat assessed as decrease in serum triglyceride at 10 mg/kg, po qd for 1 week (reference value: 100 +/- 5.3%). Conditions: 168 h. The class given is functional.
For series [11], the system named is Rattus norvegicus. Description: Hypolipidemic activity in Sprague-Dawley rat assessed as inhibition of incorporation of [1,3-14C]glycerol in liver phospholipid at 50 mg/kg, po qd for 1 week (reference value: 100 +/- 8.3%); values are per cent of control. Conditions: 168 h.
The subject of series [12] is Rattus norvegicus. The series is described as follows: Hypolipidemic activity in Sprague-Dawley rat assessed as decrease in serum triglyceride at 100 mg/kg, po qd for 1 week (reference value: 100 +/- 5.3%). Type of series: functional. Conditions: 168 h.
Series [13] deals with Rattus norvegicus. Description: Toxicity in Sprague-Dawley rat assessed as change in body weight at 10 to 100 mg/kg, po. Conditions: in vivo. Further details: dose 10-100 mg/kg, route oral. Type of series: organism-based. The gist of the method: (§1)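 Male Sprague-Dawley rats received 10-100 mg/kg orally once daily for 7 days as a 1% CMC-water suspension. Body weight gain, food intake and deaths were monitored.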

For series [14], the system named is Rattus norvegicus. Description: Hypolipidemic activity in Sprague-Dawley rat assessed as liver triglyceride level at 100 mg/kg, po qd for 1 week (reference value: 100 +/- 8.4%). Conditions: 168 h.
For series [15], the system named is Rattus norvegicus. Description: Toxicity in Sprague-Dawley rat assessed as change in food intake at 10 to 100 mg/kg, po. Conditions: in vivo. The class given is organism-based. Further details: dose 10-100 mg/kg, route oral. In a few lines: as §1
Series [16] deals with Rattus norvegicus. The series is described as follows: Hypolipidemic activity in Sprague-Dawley rat assessed as inhibition of incorporation of [1,3-14C]glycerol in liver triglyceride at 100 mg/kg, po qd for 1 week (reference value: 100 +/- 8.4%); values are per cent of control. Conditions: 168 h.

In the case of `Nc1ncnc2c1ncn2CC(O)COc1ccc(Cl)cc1` (stereo unspecified), the level, % of control at 100 mg/kg in the series with Rattus norvegicus [1] amounted to 36.7%; in the series with Rattus norvegicus [12] it was 40.3%; in the series on Rattus norvegicus [14], 345%; with Rattus norvegicus [16], 31.8%. In addition, in the series with Liver microsome, the inhibition entry is “Active”. For the same compound, the level, % of control at 50 mg/kg in the series with Rattus norvegicus [2] was 252%; with Rattus norvegicus [5] it was 29%; in the series on Rattus norvegicus [6], 38.5%; in the series with Rattus norvegicus [11] it was 33.5%. Moreover, in the series with Rattus norvegicus [3], the level, % of control at 10 mg/kg/day came to 93%. Also, the level, % of control at 10 mg/kg in the series with Rattus norvegicus [4] amounted to 36.7%; with Rattus norvegicus [7], 74.9%; with Rattus norvegicus [8], 57.6%; with Rattus norvegicus [10], 73%. Besides, the inhibition in the series filed under Rattus norvegicus [9] was found to be 50%. The Activity entry with Rattus norvegicus [13] and in the series on Rattus norvegicus [15] was “Non-toxic” each time.

Consider `Nc1ncnc2c1ncn2CC(O)COc1ccc(C(=O)c2ccccc2)cc1` (stereo unspecified), for which, in the series on Rattus norvegicus [3], the level, % of control at 10 mg/kg/day was found to be 118%.

Take `Nc1ncnc2c1ncn2CC(O)COc1ccc(F)cc1` (stereo unspecified): the level, % of control at 10 mg/kg/day in the series on Rattus norvegicus [3] is 86%.

With `COc1ccc(OCC(O)Cn2ccc(=O)[nH]c2=O)cc1` (stereo unspecified), in the series with Rattus norvegicus [3], the level, % of control at 10 mg/kg/day amounted to 93%.

Turning to `CC(C)(C)c1ccc(OCC(O)Cn2cnc3c(N)ncnc32)cc1` (stereo unspecified), the level, % of control at 10 mg/kg/day in the series with Rattus norvegicus [3] amounted to 110%.

Consider `Cc1ccc(OCC(O)Cn2ccc(=O)[nH]c2=O)cc1` (stereo unspecified), for which the level, % of control at 10 mg/kg/day with Rattus norvegicus [3] turned out to be 89%.

On to `Cc1cn(CC(O)COc2ccc(Cl)cc2)c(=O)[nH]c1=O` (stereo unspecified), for which, in the series with Rattus norvegicus [3], the level, % of control at 10 mg/kg/day turned out to be 96%.

With `CC(=O)c1ccc(OCC(O)Cn2cnc3c(N)ncnc32)cc1` (stereo unspecified), the level, % of control at 10 mg/kg/day with Rattus norvegicus [3] is 99%.

Take `Cc1ccc(OCC(O)Cn2cc(C)c(=O)[nH]c2=O)cc1` (stereo unspecified): in the series with Rattus norvegicus [3], the level, % of control at 10 mg/kg/day worked out at 99%.

With `Nc1ncnc2c1ncn2CC(O)COc1ccc(Br)cc1` (stereo unspecified), the level, % of control at 10 mg/kg/day with Rattus norvegicus [3] worked out at 96%.

As to `Nc1ncnc2c1ncn2CC(O)CSc1ccc(Cl)cc1` (stereo unspecified), the level, % of control at 10 mg/kg/day in the series on Rattus norvegicus [3] stood at 79%.

Regarding `Nc1ncnc2c1ncn2CC(O)COc1ccccc1Cl` (stereo unspecified), the level, % of control at 10 mg/kg/day with Rattus norvegicus [3] is 93%.

For `Nc1ncnc2c1ncn2CC(O)COc1cccc(Cl)c1` (stereo unspecified), in the series with Rattus norvegicus [3], the level, % of control at 10 mg/kg/day was 97%.

Consider `COc1ccc(OCC(O)Cn2cnc3c(N)ncnc32)cc1` (stereo unspecified), for which the level, % of control at 10 mg/kg/day with Rattus norvegicus [3] was found to be 93%.

For the compound `O=c1ccn(CC(O)COc2ccc(Cl)cc2)c(=O)[nH]1` (stereo unspecified), the level, % of control at 10 mg/kg/day in the series with Rattus norvegicus [3] stood at 102%.

What is called inhibition is the change of the read-out against control, counted positive when it falls.
